ChEMBL document CHEMBL1145047, “Design, synthesis, and evaluation of substituted phenylpropanoic acid derivatives as human peroxisome proliferator activated receptor activators. Discovery of potent and human peroxisome proliferator activated receptor alpha subtype-selective activators” (J Med Chem, 2003)

Tests used:
Assay type in all cases: functional
[1] = test system: Rattus norvegicus; assay: In vivo percent reduction on LDL+VLDL of the rat at 0.3 mg/kg after 5 days
How it was run: (§1)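 Male Sprague-Dawley rats, 11 weeks old, fed standard chow and water ad libitum. Drug or vehicle suspended in 0.5% w/v arabic gum and given orally once daily at 0.3, 3 or 30 mg/kg; duration is 4 days in the methods and 5 days in the table. Plasma taken in the fed state. TG, FFA and total cholesterol measured enzymatically. HDL obtained by precipitation; LDL+VLDL = total minus HDL cholesterol. Values are mean percent reduction, N = 5 or 6.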

[2] = test system: Rattus norvegicus; assay: In vivo percent reduction on TG of the rat at 0.3 mg/kg after 5 days; how it was run: as §1
[3] = test system: Rattus norvegicus; assay: In vivo percent reduction on TG of the rat at 3 mg/kg after 5 days; how it was run: as §1
[4] = test system: Rattus norvegicus; assay: In vivo percent reduction on LDL+VLDL of the rat at 3 mg/kg after 5 days; how it was run: as §1
[5] = test system: Rattus norvegicus; assay: In vivo percent reduction on LDL+VLDL of the normal rat at 30 mg/kg; how it was run: as §1
[6] = test system: Rattus norvegicus; assay: In vivo percent reduction on FFA of the rat at 3 mg/kg after 5 days; how it was run: as §1
[7] = test system: Rattus norvegicus; assay: In vivo percent reduction on LDL+VLDL of the normal rat at 0.3 mg/kg; how it was run: as §1
[8] = test system: Rattus norvegicus; assay: In vivo percent reduction on FFA of the normal rat at 0.3 mg/kg; how it was run: as §1
[9] = test system: Rattus norvegicus; assay: In vivo percent reduction on LDL+VLDL of the normal rat at 3 mg/kg; how it was run: as §1
[10] = test system: Rattus norvegicus; assay: In vivo percent reduction on total cholesterol of the rat at 30 mg/kg after 5 days; how it was run: as §1
[11] = test system: Rattus norvegicus; assay: In vivo percent reduction on TG of the rat at 30 mg/kg after 5 days; how it was run: as §1
[12] = test system: Rattus norvegicus; assay: In vivo percent reduction on total cholesterol of the normal rat at 30 mg/kg; how it was run: as §1
[13] = test system: Rattus norvegicus; assay: In vivo percent reduction on FFA of the rat at 0.3 mg/kg after 5 days; how it was run: as §1
[14] = test system: Rattus norvegicus; assay: In vivo percent reduction on TG of the normal rat at 0.3 mg/kg; how it was run: as §1
[15] = test system: Rattus norvegicus; assay: In vivo percent reduction on total cholesterol of the rat at 0.3 mg/kg after 5 days; how it was run: as §1
[16] = test system: Rattus norvegicus; assay: In vivo percent reduction on total cholesterol of the rat at 3 mg/kg after 5 days; how it was run: as §1
[17] = test system: Rattus norvegicus; assay: In vivo percent reduction on total cholesterol of the normal rat at 3 mg/kg; how it was run: as §1
[18] = test system: Rattus norvegicus; assay: In vivo percent reduction on FFA of the rat at 30 mg/kg after 5 days; how it was run: as §1
[19] = test system: Rattus norvegicus; assay: In vivo percent reduction on TG of the normal rat at 3 mg/kg; how it was run: as §1
[20] = test system: Rattus norvegicus; assay: In vivo percent reduction on FFA of the normal rat at 3 mg/kg; how it was run: as §1
[21] = test system: Rattus norvegicus; assay: In vivo percent reduction on total cholesterol of the normal rat at 0.3 mg/kg; how it was run: as §1
[22] = test system: Rattus norvegicus; assay: In vivo percent reduction on LDL+VLDL of the rat at 30 mg/kg after 5 days; how it was run: as §1
[23] = test system: Rattus norvegicus; assay: In vivo percent reduction on FFA of the normal rat at 30 mg/kg; how it was run: as §1
[24] = test system: Rattus norvegicus; assay: In vivo percent reduction on TG of the normal rat at 30 mg/kg; how it was run: as §1

CC[C@@H](Cc1ccc(OC)c(C(=O)NCc2ccc(C(F)(F)F)cc2)c1)C(=O)O
Reduction [1]: 29% | Reduction [2]: 15% | Reduction [3]: 25% | Reduction [4]: 58% | Reduction [5]: 58% | Reduction [6]: 28% | Reduction [7]: 46% | Reduction [8]: 11% | Reduction [9]: 56% | Reduction [10]: 35% | Reduction [11]: 56% | Reduction [12]: 32% | Reduction [13]: 12% | Reduction [14]: -1% | Reduction [15]: 22% | Reduction [16]: 29% | Reduction [17]: 26% | Reduction [18]: 69% | Reduction [19]: 26% | Reduction [20]: 27% | Reduction [21]: 19% | Reduction [22]: 60% | Reduction [23]: 72% | Reduction [24]: 33%
